From ChEMBL document CHEMBL5338714, “Design, synthesis and biological evaluation of biphenyl-benzamides as potent FtsZ inhibitors” (Eur J Med Chem, 2022) come the findings set out here.

What all share (type): functional
The subject of experiment [1] is Bacillus subtilis. The experiment in a line: Antibacterial activity against Bacillus subtilis ATCC9372 assessed as bacterial growth inhibition incubated for 18 hrs by CLSI based broth microdilution method. A digest of the protocol: (§1)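 CLSI broth microdilution. Log-phase bacteria in Mueller Hinton broth added to 2-fold serial dilutions spanning 128 to 0.25 or 2 to 0.004 µg/mL. Incubated aerobically for 18 h at 37 °C, then OD600 read. MIC is the lowest concentration giving ≥90% growth inhibition; three independent assays.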
(In general: In broth dilution the organism is exposed to a series of concentrations in liquid medium.)

Experiment [2] relates to Staphylococcus aureus. The experiment in a line: Antibacterial activity against Staphylococcus aureus ATCC29213 assessed as bacterial growth inhibition incubated for 18 hrs by CLSI based broth microdilution method. A digest of the protocol: as §1
Experiment [3] concerns Staphylococcus aureus. The experiment in a line: Antibacterial activity against Staphylococcus aureus ATCC25923 assessed as bacterial growth inhibition incubated for 18 hrs by CLSI based broth microdilution method. The gist of the method: as §1
Experiment [4] relates to Bacillus subtilis. The experiment in a line: Antibacterial activity against Bacillus subtilis MG27 assessed as bacterial growth inhibition incubated for 18 hrs by CLSI based broth microdilution method. The gist of the method:
as §1

In experiment [5] the test system is Bacillus subtilis. The experiment in a line: Antibacterial activity against Bacillus subtilis 618 assessed as bacterial growth inhibition incubated for 18 hrs by CLSI based broth microdilution method. The gist of the method:
as §1

In experiment [6] the test system is Bacillus subtilis. The experiment in a line: Antibacterial activity against Bacillus subtilis BS01 assessed as bacterial growth inhibition incubated for 18 hrs by CLSI based broth microdilution method. The gist of the method: as §1

Converted amounts (≈) assume the structure as drawn.

In the case of `N#Cc1ccc(-c2cccc(COc3ccc(F)c(C(N)=O)c3F)c2)cc1`, the MIC in the experiment on Bacillus subtilis [1], with Staphylococcus aureus [2] and in the experiment on Staphylococcus aureus [3] was more than 128 µg/mL in each case.
For `NC(=O)c1c(F)ccc(OCc2cccc(-c3ccccc3)c2)c1F`, the figures for the MIC in the experiment on Bacillus subtilis [1], in the experiment with Staphylococcus aureus [2] and in the experiment with Staphylococcus aureus [3] were 0.5 µg/mL (≈ 1.47 µM), 2 µg/mL (≈ 5.89 µM) and 2 µg/mL (≈ 5.89 µM), respectively.
For `NC(=O)c1c(F)ccc(OCc2cccc(-c3ccc(Cl)cc3F)c2)c1F`, the MIC in the experiment on Bacillus subtilis [1] turned out to be 0.016 µg/mL (≈ 0.0408 µM); in the experiment on Staphylococcus aureus [2], 0.5 µg/mL (≈ 1.28 µM); in the experiment with Staphylococcus aureus [3], 0.5 µg/mL (≈ 1.28 µM); with Bacillus subtilis [4] it was 0.031 µg/mL (≈ 0.0791 µM); in the experiment on Bacillus subtilis [5] it was 0.016 µg/mL (≈ 0.0408 µM); in the experiment with Bacillus subtilis [6], 0.016 µg/mL (≈ 0.0408 µM).
On to `NC(=O)c1c(F)ccc(OCc2cccc(-c3ccc(F)cc3)c2)c1F`, for which the MIC stood at 0.125 µg/mL (≈ 0.35 µM) in the experiment with Bacillus subtilis [1], 2 µg/mL (≈ 5.6 µM) in the experiment on Staphylococcus aureus [2] and 1 µg/mL (≈ 2.8 µM) in the experiment with Staphylococcus aureus [3].
The like results for `CCCCCc1ccc(-c2cccc(COc3ccc(F)c(C(N)=O)c3F)c2)cc1` were, in that order, 0.125 µg/mL (≈ 0.305 µM), more than 128 µg/mL and more than 128 µg/mL.
As for `Cc1cc(Cl)ccc1-c1cccc(C(CO)Oc2ccc(F)c(C(N)=O)c2F)c1` (configuration not stated), the values for the MIC in the experiment with Bacillus subtilis [1], in the experiment with Staphylococcus aureus [2] and in the experiment with Staphylococcus aureus [3] were 0.125 µg/mL (≈ 0.299 µM), 1 µg/mL (≈ 2.39 µM) and 1 µg/mL (≈ 2.39 µM), respectively.
Regarding `NC(=O)c1c(F)ccc(OCc2cccc(-c3ccc(Cl)cc3C(F)(F)F)c2)c1F`, the MIC in the experiment with Bacillus subtilis [1] was 0.125 µg/mL (≈ 0.283 µM); with Staphylococcus aureus [2] it was 0.5 µg/mL (≈ 1.13 µM); in the experiment with Staphylococcus aureus [3], 0.5 µg/mL (≈ 1.13 µM).
Consider `NC(=O)c1c(F)ccc(OCc2cccc(-c3ccc(C(F)(F)F)c(Cl)c3)c2)c1F`, for which the MIC in the experiment on Bacillus subtilis [1], with Staphylococcus aureus [2] and in the experiment with Staphylococcus aureus [3] was more than 128 µg/mL each time.
Consider `NC(=O)c1cc(C(F)(F)F)ccc1-c1cccc(COc2ccc(F)c(C(N)=O)c2F)c1`, for which the minimum inhibitory concentration (MIC) in the experiment with Bacillus subtilis [1], in the experiment with Staphylococcus aureus [2] and in the experiment on Staphylococcus aureus [3] was more than 128 µg/mL each time.
In the case of `NC(=O)c1c(F)ccc(OCc2ccccc2)c1F`, the minimal inhibitory concentration (MIC) turned out to be 16 µg/mL (≈ 60.8 µM) with Bacillus subtilis [1], 64 µg/mL (≈ 243 µM) with Staphylococcus aureus [2] and 32 µg/mL (≈ 122 µM) with Staphylococcus aureus [3].
With `NC(=O)c1c(F)ccc(OCc2cccc(-c3ccc(C(F)(F)F)cc3)c2)c1F`, the minimal inhibitory concentration (MIC) in the experiment with Bacillus subtilis [1] came to 0.125 µg/mL (≈ 0.307 µM); in the experiment on Staphylococcus aureus [2], 2 µg/mL (≈ 4.91 µM); with Staphylococcus aureus [3], 1 µg/mL (≈ 2.45 µM).
Take `NC(=O)c1c(F)ccc(OCc2cccc(-c3ccc(C(F)(F)F)cc3Cl)c2)c1F`: the minimal inhibitory concentration (MIC) with Bacillus subtilis [1] was determined as 0.031 µg/mL (≈ 0.0702 µM); in the experiment on Staphylococcus aureus [2] it was 0.25 µg/mL (≈ 0.566 µM); in the experiment on Staphylococcus aureus [3], 0.25 µg/mL (≈ 0.566 µM); in the experiment with Bacillus subtilis [4], 0.063 µg/mL (≈ 0.143 µM); with Bacillus subtilis [5], 0.063 µg/mL (≈ 0.143 µM); in the experiment with Bacillus subtilis [6] it was 0.031 µg/mL (≈ 0.0702 µM).
On to `NC(=O)c1c(F)ccc(OCc2cccc(-c3ccc(Cl)cc3)c2)c1F`, for which the MIC with Bacillus subtilis [1] is 0.063 µg/mL (≈ 0.169 µM); in the experiment on Staphylococcus aureus [2] it was 0.25 µg/mL (≈ 0.669 µM); in the experiment on Staphylococcus aureus [3], 0.25 µg/mL (≈ 0.669 µM).
In the case of `CCCc1ccc(-c2cccc(COc3ccc(F)c(C(N)=O)c3F)c2)cc1`, the MIC turned out to be 0.125 µg/mL (≈ 0.328 µM) in the experiment with Bacillus subtilis [1], 1 µg/mL (≈ 2.62 µM) in the experiment on Staphylococcus aureus [2] and 1 µg/mL (≈ 2.62 µM) with Staphylococcus aureus [3].
Consider `Cc1ccccc1-c1cccc(COc2ccc(F)c(C(N)=O)c2F)c1`, for which the minimum inhibitory concentration (MIC) was 0.25 µg/mL (≈ 0.707 µM) with Bacillus subtilis [1], 1 µg/mL (≈ 2.83 µM) in the experiment with Staphylococcus aureus [2] and 1 µg/mL (≈ 2.83 µM) in the experiment on Staphylococcus aureus [3].
Consider `Cc1cccc(-c2cccc(COc3ccc(F)c(C(N)=O)c3F)c2)c1`, for which the MIC was 32 µg/mL (≈ 90.6 µM) in the experiment with Bacillus subtilis [1], more than 128 µg/mL with Staphylococcus aureus [2] and more than 128 µg/mL in the experiment on Staphylococcus aureus [3].
For the molecule `COc1ccc(-c2cccc(COc3ccc(F)c(C(N)=O)c3F)c2)cc1`, the values for the MIC in the experiment with Bacillus subtilis [1], in the experiment with Staphylococcus aureus [2] and in the experiment on Staphylococcus aureus [3] were 0.25 µg/mL (≈ 0.677 µM), 2 µg/mL (≈ 5.41 µM) and 1 µg/mL (≈ 2.71 µM), respectively.

A word on the MIC: it is the least concentration at which growth counts as inhibited.
